Data reported in ChEMBL document CHEMBL3576816, “5'-Silylated 3'-1,2,3-triazolyl Thymidine Analogues as Inhibitors of West Nile Virus and Dengue Virus” (J Med Chem, 2015).
Activity calls are given as the source filed them. The calls are words filed in the database; no cut-off is given here.

Tests used:
dengue virus type 3 = assay: Displacement of [3H]-SAM from biotinylated Dengue virus 3 methyltransferase expressed in Escherichia coli at 20 uM preincubated for 20 mins followed by [3H]-SAM addition measured after 15 mins by scintillation counting analysis
Summary of the method: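 Biotinylated refolded E. coli-expressed DENV3 MTase (580 nM) with SPA beads (1.5 mg/mL) and 20 μM competitor (compound, SAM or sinefungin) in Tris pH 7.5 buffer with NaCl, KCl, MgCl2, MnCl2, CHAPS, 20 min at 23°C; 3H-SAM (425 nM) added, 15 min at 23°C, centrifuged, scintillation proximity counting.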

[1] = Cytotoxicity against BHK cells infected with West Nile virus replicon assessed as cell viability after 3 days by CellTiter 96 aqueous one solution cell proliferation assay; format: cell-based, Mesocricetus auratus; settings: hamster, 72 h
Summary of the method: (§1)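 WNV replicon BHK cells, about 3 × 10^3/well, plated without antibiotic selection; next day compound in DMSO (10 μM final for screening, or eight serial dilutions), 3 days at 37°C, 5% CO2. Tetrazolium reagent, absorbance 450 nm, triplicate means versus DMSO wells; CC50 = 50% reduction in proliferation; CC50s mean ± SD of two experiments, top dose 200 μM.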

[2] = Cytotoxicity against BHK cells infected with Dengue virus replicon assessed as cell viability after 3 days by CellTiter 96 aqueous one solution cell proliferation assay; format: cell-based, Mesocricetus auratus; settings: hamster, 72 h
Summary of the method: as §1, with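 “DENV” for “WNV”, “1.5” for “about 3”, “Tetrazolium (MTS-type)” for “Tetrazolium”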

dengue virus type 2 [3] = assay: Antiviral activity against Dengue virus type 2 New Guinea C infected in African green monkey Vero cells assessed as reduction in viral titer at 10 uM after 2 days by Giemsa staining assay relative to control; format: functional; set-up: scale not given: the % may be the effect or the level left
Summary of the method: (§2)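 Vero cells, 4 × 10^5/well, infected with DENV-2 New Guinea C at MOI 0.2 for 2 h at 37°C, washed, then compound added (10 μM; MPA 1.0 μM). Supernatant taken after 2 days, clarified, 10-fold dilutions plaqued on Vero under methylcellulose for 5 days, fixed, Giemsa-stained; titer as PFU/mL, percent reduction; 10 μM from two experiments, 1.0 μM from one.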

Dengue virus [4] = assay: Antiviral activity against Dengue virus infected in BHK pD2-hRucPac-2ATG cells assessed as inhibition of viral replication after 3 days by luciferase reporter gene assay; format: functional, organism-based; settings: 72 h
Summary of the method: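 BHK DENV subgenomic replicon line carrying Renilla luciferase, kept on 3 μg/mL puromycin; 1.5 × 10^3 cells/well plated without selection, compounds in DMSO added next day to triplicate wells, at 10 μM final for screening or eight serial dilutions. Live-cell Renilla substrate after 3 days, luminescence versus DMSO wells; EC50 = 50% luciferase reduction; MPA 1 μM control.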

West Nile virus [5] = assay: Antiviral activity against West Nile virus infected in BHK-WII RepRen1B cells assessed as inhibition of viral replication after 3 days by luciferase reporter gene assay; format: functional, organism-based; settings: 72 h
dengue virus type 2 [6] = assay: Antiviral activity against Dengue virus type 2 New Guinea C infected in African green monkey Vero cells assessed as reduction in viral titer at 1 uM after 2 days by Giemsa staining assay relative to control; format: functional; set-up: scale not given: the % may be the effect or the level left; summary of the method: as §2
[7] = test system: unidentified influenza virus; assay: Antiviral activity against Influenzae virus; format: functional, organism-based
[8] = Cytotoxicity against BHK cells infected with Dengue virus replicon assessed as cell viability at 10 uM after 3 days by CellTiter 96 aqueous one solution cell proliferation assay relative to control; format: cell-based, Mesocricetus auratus; settings: hamster, bhk, 72 h, 10 µM
Summary of the method: as §1, with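 “DENV” for “WNV”, “1.5” for “about 3”, “Tetrazolium (MTS-type)” for “Tetrazolium”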

Dengue virus [9] = assay: Antiviral activity against Dengue virus infected in BHK pD2-hRucPac-2ATG cells assessed as inhibition of viral replication at 10 uM after 3 days by luciferase reporter gene assay relative to control; format: functional; settings: 72 h
Summary of the method: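 Renilla luciferase-bearing DENV subgenomic replicon BHK cells, kept on 3 μg/mL puromycin, seeded at 1.5 × 10^3/well without selection. Next day, 10 μM final compound in DMSO added to triplicate wells; MPA 1 μM as control inhibitor. After 3 days, medium swapped for live-cell Renilla substrate (1:1000, phenol-red-free DME, 10% FBS). Luminescence read; triplicate mean compared with DMSO-only wells.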

[10] = test system: Human immunodeficiency virus 1; assay: Antiviral activity against HIV1; format: functional, organism-based
[11] = Cytotoxicity against BHK cells infected with West Nile virus replicon assessed as cell viability at 10 uM after 3 days by CellTiter 96 aqueous one solution cell proliferation assay relative to control; format: cell-based, Mesocricetus auratus; settings: hamster, bhk, 72 h, 10 µM; summary of the method: as §1
[12] = molecular target: Human immunodeficiency virus type 1 reverse transcriptase (Human immunodeficiency virus 1) (UniProt Q72547); assay: Inhibition of HIV1 reverse transcriptase
Human betaherpesvirus 5 = assay: Antiviral activity against Human cytomegalovirus; format: functional, organism-based
Hepatitis C virus = assay: Antiviral activity against HCV; format: functional, organism-based; settings: Hepacivirus hominis
West Nile virus [13] = assay: Antiviral activity against West Nile virus infected in BHK-WII RepRen1B cells assessed as inhibition of viral replication at 10 uM after 3 days by luciferase reporter gene assay relative to control; format: functional; settings: 72 h
Summary of the method: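 Compound (DMSO, 10 μM final) added next day in triplicate; lycorine 1 μM served as control inhibitor. Three days on, live-cell Renilla substrate (1:1000 in phenol-red-free DME, 10% FBS) replaced medium. Luminescence measured; triplicate means compared with DMSO-alone wells.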

| Compound | inhibition (dengue virus type 3) | CC50 [1] | CC50 [2] | Activity (dengue virus type 2 [3]) | EC50 (Dengue virus [4]) | EC50 (West Nile virus [5]) | Activity (dengue virus type 2 [6]) | Activity [7] | Activity [8] | inhibition at 10 µM (Dengue virus [9]) | Activity [10] | Activity [11] | inhibition [12] | Activity (Human betaherpesvirus 5) | Activity (Hepatitis C virus) | inhibition at 10 µM (West Nile virus [13]) |
| --- | --- | --- | --- | --- | --- | --- | --- | --- | --- | --- | --- | --- | --- | --- | --- | --- |
| Cc1cn([C@H]2C[C@H](NC(=O)CCCCc3ccc(F)cc3)[C@@H](CO[Si](C)(C)C(C)(C)C)O2)c(=O)[nH]c1=O | Active | 23 µM | 22 µM | 67% | 9.6 µM | 15 µM |  |  |  |  |  |  |  |  |  |  |
| COc1c(C)c2c(c(O)c1C/C=C(\C)CCC(=O)O)C(=O)OC2 [MYCOPHENOLIC ACID] |  |  |  |  |  |  | 68% |  |  |  |  |  |  |  |  |  |
| Cc1cn([C@H]2C[C@H](NC(=O)Nc3cccc4ccccc34)[C@@H](CO[Si](C)(C)C(C)(C)C)O2)c(=O)[nH]c1=O | Active |  | 23 µM |  | 11 µM |  |  |  |  |  |  |  |  |  |  |  |
| Cc1cn([C@H]2C[C@H](n3nncc3-c3ccccc3)[C@@H](CO[Si](C)(C)C(C)(C)C)O2)c(=O)[nH]c1=O | Active | 32 µM | 31 µM |  | 14 µM | 8.4 µM |  | inactive | 93% | 51% | inactive | 99% | inactive | inactive | inactive | 93% |
| COc1ccc2cc(-c3cnnn3[C@H]3C[C@H](n4cc(C)c(=O)[nH]c4=O)O[C@@H]3CO[Si](C)(C)C(C)(C)C)ccc2c1 | Active | 13 µM | 7.9 µM |  | 7.3 µM | 2.9 µM |  | inactive | 86% | 85% | inactive | 100% | inactive | inactive | inactive | 97% |
| Cc1cn([C@H]2C[C@H](NS(=O)(=O)c3ccc4ccccc4c3)[C@@H](CO[Si](C)(C)C(C)(C)C)O2)c(=O)[nH]c1=O | Active | 12 µM | 14 µM |  | 7.4 µM | 8.4 µM |  |  |  |  |  |  |  |  |  |  |
| Cc1cn([C@H]2C[C@H](n3nncc3C3CCCCC3)[C@@H](CO[Si](C)(C)C(C)(C)C)O2)c(=O)[nH]c1=O | Active | 24 µM | 22 µM |  | 7.5 µM | 7.1 µM |  | inactive | 93% | 75% | inactive | 100% | inactive | inactive | inactive | 85% |
| Cc1cn([C@H]2C[C@H](N3C(=O)CSC3c3c4ccccc4cc4ccccc34)[C@@H](CO[Si](C)(C)C(C)(C)C)O2)c(=O)[nH]c1=O (mixture of isomers) | Active | 27 µM |  |  |  | 9 µM |  | inactive | 97% | 46% | inactive | 90% | inactive | inactive | inactive | 85% |
| COc1ccc2cc(-c3cn([C@H]4C[C@H](n5cc(C)c(=O)[nH]c5=O)O[C@@H]4CO[Si](C)(C)C(C)(C)C)nn3)ccc2c1 | Active | > 200 µM | 21 µM | 98% | 8.4 µM | 7.4 µM |  | inactive | 96% | 57% | inactive | 100% | inactive | inactive | inactive | 92% |
